# Source: PubChem BioAssay (several laboratories)
# Hits are enriched below; roughly 2.4% of the tested compounds scored in any of these assays.
# MPTP block: blocks calcium-induced mitochondrial swelling; inhibition, % at 10 µM; actives 1.4% (n = 360,000); isolated mouse mitochondria, Ca2+ swelling absorbance, 30 min;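 active = inhibition of 50% or more, scaled per plate between neutral and stimulator controls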;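 note: 0% = DMSO wells given calcium and 100% = 1 mM EGTA wells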
# NR2E3 ag-1: human photoreceptor-specific nuclear receptor agonism; CHO-S Gal4-NCOR/VP16-NR2E3 two-hybrid, luciferase; inhibition of corepressor binding, % at 3.98 µM; actives 0.35% (n = 360,000);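 active = inhibition above the mean of all tested compounds plus 3 SD, cut at about 70% in these data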;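 note: 0% = DMSO with NR2E3 transfected cells and 100% = cells lacking NR2E3 construct; higher means lower luciferase signal from less NR2E3 corepressor binding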
# Target sequence (Q9Y5X4 whole entry, looked up, the tested form may be a part): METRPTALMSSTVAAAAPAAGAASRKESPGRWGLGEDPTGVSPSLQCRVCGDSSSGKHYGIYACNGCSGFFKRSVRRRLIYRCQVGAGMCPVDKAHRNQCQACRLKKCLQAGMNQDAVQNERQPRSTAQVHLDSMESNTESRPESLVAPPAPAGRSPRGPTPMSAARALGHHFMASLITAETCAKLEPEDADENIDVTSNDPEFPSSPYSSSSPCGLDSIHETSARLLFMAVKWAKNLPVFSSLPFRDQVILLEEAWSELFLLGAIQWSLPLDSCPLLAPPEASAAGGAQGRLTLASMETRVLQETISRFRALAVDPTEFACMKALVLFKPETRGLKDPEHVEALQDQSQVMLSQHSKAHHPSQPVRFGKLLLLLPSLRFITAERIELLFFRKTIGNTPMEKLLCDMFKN
# 697 NFkB inh: inhibitors of the PMA/ionomycin-induced NF-kB reporter in 697 B cells; 697 B-cell NF-kB luciferase reporter, 16 h; inhibition, % at 4 µM; actives 0.33% (n = 330,000); AID 435022; in the data active = inhibition above about 35%
# NR2E3 ag-2: agonists of human nuclear receptor NR2E3. actives 0.12% (n = 320,000). inhibition of corepressor binding, % at 4.78 µM. Q9Y5X4. GST-NR2E3/biotin-RetCOR TR-FRET, 1536-well;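 active = percent inhibition above the cutoff of mean plus 3 SD of all tested compounds, set per screening campaign, cut at about 20% in these data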;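 note: 0% = DMSO wells and 100% = biotin wells as full block of FRET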
#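 System: GST-tagged NR2E3 plus biotinylated RetCOR corepressor; Buffer or medium: pH 7.5 Tris-based buffer; Probe or stimulus: RetCOR corepressor, biotinylated, 7 nM; Doses: compound at 4.8 µM, single dose; Schedule: 5 h incubation at 4 °C; Technique: time-resolved FRET; Evaluation: percent inhibition of TR-FRET ratio; Replication: one well per compound, singlicate testing.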
# Jurkat NFkB inh: inhibitors of the PMA/ionomycin-induced NF-kB reporter in Jurkat cells; PMA/ionomycin-induced NF-kB luciferase reporter, luminescence; AID 435003; inhibition, % at 4 µM; actives 0.53% (n = 330,000); in the data active = inhibition above about 50%
# aDG glyco up: increases alpha dystroglycan glycosylation; Pro5-aDG cells, alpha-DG glycosylation AlphaScreen (IIH6); 0% Pro5, 100% B10-LARGE cell signal; activation, % at 10 µM; actives 0.22% (n = 360,000);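 active = activation of at least 8% versus controls, or a plate z-score of at least 8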;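 note: Pro5 are CHO cells carrying HIG-tagged alpha-DG that lacks glycosylation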
# aDG conf: alpha-DG glycosylation activation, confirmation; shares compounds with aDG glyco up; actives 17% (n = 600); Pro5-aDG cells, IIH6 AlphaLISA; scaled to LARGE-overexpressing B10 cells as 100%; activation, % at 10 µM (by protocol);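 active = activation of at least 7% in one or more replicates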;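 note: cells exposed to compound for two days before detection; 0% = DMSO-treated Pro5 cells and 100% = DMSO-treated B10-LARGE cells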
# * = called active by the depositor; . = no result given.
SMILES,MPTP block,NR2E3 ag-1,697 NFkB inh,NR2E3 ag-2,Jurkat NFkB inh,aDG glyco up,aDG conf
O=C(COc1ccc(NS(=O)(=O)c2ccc(F)cc2)cc1)N1CCOCC1,2.2,27.2,19.3,-1.5,-5.9,11.3*,-0.9
CC(=O)Oc1ccc(N(C(C)=O)S(=O)(=O)c2ccc(C)cc2C)c2ccccc12,2.2,-7.7,1.6,.,7.9,4.9*,2.6
O=C(c1ccc2c(=O)n(-c3ccccc3)c(=S)[nH]c2c1)N1CCN(c2ccccc2)CC1,0.0,6.6,4.9,3.3,16.6,0.1,.
O=C(OC1CCCCC1)c1ccc(NC(=O)C2CCCCC2)cc1,-2.9,-14.1,-58.6,-3.9,-25.7,1.0,.
C[C@@H]1CN([C@H](C)CO)C(=O)CCCn2nncc2CO[C@@H]1CN(C)C(=O)Nc1ccc(N2CCN(C)CC2)cc1,-3.4,-17.3,.,.,.,8.5*,0.6
Cc1ccc(C2=NN(C(=O)CSc3nnnn3C)C(c3ccco3)C2)cc1 (stereo unspecified),-1.0,5.9,-2.4,3.0,-5.7,0.8,.
O=C(COC(=O)c1ccc(S(=O)(=O)N2CCOCC2)cc1)Nc1nc(-c2ccccc2)cs1,1.7,-10.6,2.3,-4.9,-14.1,6.2*,-0.4
Cc1ccc2c(CC(=O)OCC(=O)N(CC(C)C)c3c(N)n(Cc4ccccc4)c(=O)[nH]c3=O)coc2c1,-0.8,-3.7,-16.8,-0.6,-2.7,0.2,.
CN(CC(=O)Nc1ccc(F)cc1)C(=O)C1CCCC1,0.5,-3.8,9.0,-1.1,-4.1,-0.2,.
CN1N=C(N)c2cn(C3OC(COP(=O)(O)O)C(O)C3O)c3ncnc1c23 (stereo unspecified),0.7,-21.2,.,.,.,81.7*,22.6*
c1ccc2c(N3CCCCCC3)nc(-c3ccncc3)nc2c1,-3.2,-12.4,-3.5,0.0,3.5,7.0*,-0.4
COc1cc(NC(=O)c2c(F)c(F)c(F)c(F)c2F)c(OC)cc1Cl,3.6,2.2,23.3,-2.1,-3.0,7.7*,0.4
CCn1c(NCc2ccco2)nc2c1c(=O)n(C)c(=O)n2C,-0.5,-15.0,29.7,-1.1,-6.8,6.3*,0.0
Oc1c(Br)cc(Br)cc1CNc1cnc2ccccc2c1,30.9,-22.0,-36.0,-0.5,-23.1,0.1,.
O=C(CN1C(=O)c2ccc(Br)cc2C1=O)NCC1CCCO1 (stereo unspecified),-0.9,-38.2,-33.4,0.9,-21.7,5.5*,0.6
O=C(CCN1CCCCC1)c1ccccc1,3.9,-3.8,-3.0,1.1,-3.5,4.7*,0.5
CCOC(=O)N/N=C\c1ccc([N+](=O)[O-])s1,0.4,-23.6,10.1,1.7,18.1,6.5*,4.7*
CC(=O)Nc1ccc2nc(NC(=O)c3cccs3)sc2c1,1.7,-100.5,-147.5,6.2,-96.2,-0.1,.
CCOC(=O)c1ccc(N2C(=O)c3n[nH]c(C)c3C2c2ccccc2)cc1 (stereo unspecified),2.4,4.3,22.0,-1.1,-8.0,27.6*,-0.6
O=C(Nc1cc2c(=O)n(-c3ccc(Oc4ccccc4)cc3)ccc2oc1=O)c1ccccc1,3.0,-10.0,-3.4,-0.2,-4.0,0.0,.
CCn1cc(C(=O)N2CCCC(C(=O)c3ccc4ccccc4c3)C2)cn1 (stereo unspecified),0.4,11.6,-6.7,2.0,0.2,5.5*,-0.8
O=C(O)CSc1nnc(Cc2cccc3ccccc23)n1-c1cc(C(F)(F)F)cc(C(F)(F)F)c1,4.9,5.8,1.9,0.6,12.4,0.2,.
O=C(Nc1ccc(S(=O)(=O)NC2=NCCCCC2)cc1)c1cccs1,-0.5,-13.4,-7.3,.,-6.8,0.3,.
COc1ccc(-c2ccc3c(c2)S(=O)(=O)c2cccc(C(=O)NCc4cccc(OC(F)(F)F)c4)c2C3=O)cc1OC,-1.2,11.0,4.0,.,6.5,18.3*,0.8
CN(C)CCCNC(=O)C[C@H]1C[C@H](C(=O)N2CCOCC2)[C@@]2(C)c3[nH]c4ccc(Cl)cc4c3CCN2C1=O,-1.1,-26.7,9.5,.,.,5.2*,-1.1
SMILES,MPTP block,NR2E3 ag-1,697 NFkB inh,NR2E3 ag-2,Jurkat NFkB inh,aDG glyco up,aDG conf
C/C(=N/NC(=O)C(O)(c1ccccc1)c1ccccc1)c1ccc([N+](=O)[O-])o1,3.4,-18.4,10.9,5.4,1.9,8.2*,3.7*
O=C(CN1CCN(C(C(=O)Nc2cc(C(F)(F)F)ccc2Cl)c2ccccc2)CC1)NC1CC1 (stereo unspecified),0.3,-4.8,.,.,.,1.3,.
CCCC(=O)N(Cc1cc(=O)[nH]c2ccccc12)c1ccccc1,0.1,-20.5,-6.8,1.2,1.3,5.6*,1.3
O=C(NCC1CCCO1)c1ccc(COc2ccccc2)o1 (stereo unspecified),-0.9,2.5,2.1,-0.2,6.4,0.3,.
Cc1ccc(NC(=O)CSc2nc3c(c(=O)[nH]2)CCC3)c(C)c1,-0.5,-17.3,21.3,-1.4,1.3,7.4*,1.8
c1coc(CNc2c3c(nc4ncnn24)CCCC3)c1,-0.4,11.3,-13.1,-4.0,5.6,0.7,.
O=C(/C=C/c1cccc([N+](=O)[O-])c1)NCc1ccccc1,-1.2,-4.6,11.2,0.2,12.3,0.7,.
NS(=O)(=O)c1cc(C(=O)NCC2CCCCC2)ccc1Cl,-2.5,-4.9,18.1,1.0,-10.2,-0.1,.
CCOC(=O)c1cccc(NC(=O)Nc2ccc3c(c2)C(=O)OC3)c1,20.4,-12.5,-20.8,4.5,-2.8,0.1,.
CN(C)S(=O)(=O)c1cccc(NC(=O)c2ccc(COc3ccccc3)cc2)c1,4.9,-29.4,-18.4,2.2,43.4,3.1*,0.6
O=C(Cc1cccs1)NC1CCCC1,-3.8,3.8,-3.9,-0.7,7.5,-0.4,.
O=C(c1ccc2c(c1)OCO2)N(Cc1cccs1)C1(C(=O)NC2CCCCC2)CCCCC1,6.5,-24.4,.,-2.1,.,7.4*,0.0
Cc1c(Cl)ccc2c(C(N)=O)cc(-c3ccccn3)nc12,1.3,2.1,15.6,-7.3,7.5,4.1*,1.2
CCCCCOc1ccc(NC(=O)C(=O)NCC2CCCN2CC)cc1 (stereo unspecified),16.6,5.2,0.0,-0.1,-17.4,10.6*,15.1*
O=C(NCCS(=O)(=O)NCC1CCCO1)c1ccccc1 (stereo unspecified),-0.4,21.8,6.7,-2.9,2.0,5.2*,2.6
CCOc1ccc(N=Cc2ccc([N+](=O)[O-])cc2)c(O)c1,1.1,-83.0,.,.,.,5.9*,2.2
